B1: Osa-1-4 twister ribozyme (parent)
chain: CCGCCUAACACUGCCAAUGCCGGUCCCAAGCCCGGAUAAAAGUGGAGGGGGCGG

Variants of: B1
Experiment: self-cleavage, relative activity (ratio to wild type); higher = more cleavage; co-transcriptional
Method in brief: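 A DNA template encoding a 54-nucleotide twister ribozyme from Oryza sativa was made so that each of the 48 positions downstream of the cleavage site carried 97 % wild-type base and 1 % of each other base. Transcription in vitro ran for 2 h at 37 °C, during which the ribozyme could cleave itself. Reverse transcription used a template-switching oligonucleotide, and the products were PCR-amplified and deep-sequenced. Each read was scored as cleaved or uncleaved by whether upstream sequence was present, and relative activity is the fraction cleaved normalised to wild type.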

Variant | self-cleavage
CCGCCUAACACUGCCAAAGCCGGUCCCAAGCCCGGAUAAAAGUGGAGGGGGCGA [G54A U18A] | 0.88
CCGCCUAACACUGCCAACGCCGGUCCCAAGCCCGGAUAAAAGUGGAGGGGGCGA [G54A U18C] | 0.93
CCGCCUAACACUGCCAAGGCCGGUCCCAAGCCCGGAUAAAAGUGGAGGGGGCGA [G54A U18G] | 0.71
CCGCCUAACACUGCCAAUGCCGGUCCCAAGCCCGGAGAAAAGUGGAGGGGGCGA [G54A U37G] | 1
CCGCCUAACACUGCCAAUGCCGGUCCCAAGCCCGGACAAAAGUGGAGGGGGCGA [G54A U37C] | 0.98
CCGCCUAACACUGCCAAUGCCGGUCCCAAGCCCGGAAAAAAGUGGAGGGGGCGA [G54A U37A] | 0.73
CCGCCUAACACUGCCAAUGCCGGUCCCAAGCCCGGAUAAAAGGGGAGGGGGCGA [G54A U43G] | 0.69
CCGCCUAACACUGCCAAUGCCGGUCCCAAGCCCGGAUAAAAGCGGAGGGGGCGA [G54A U43C] | 0.58
CCGCCUAACACUGCCAAUGCCGGUCCCAAGCCCGGAUAAAAGAGGAGGGGGCGA [G54A U43A] | 0.84
CCGCCUAACACAGCCAAUGCCGGUCCCAAGCCCGGAUAAAAGUGGAGGGGGCGC [G54C U12A] | 0.43
CCGCCUAACACCGCCAAUGCCGGUCCCAAGCCCGGAUAAAAGUGGAGGGGGCGC [G54C U12C] | 0.57
CCGCCUAACACGGCCAAUGCCGGUCCCAAGCCCGGAUAAAAGUGGAGGGGGCGC [G54C U12G] | 0.32
CCGCCUAACACUGCCAAUGCCGGCCCCAAGCCCGGAUAAAAGUGGAGGGGGCUG [G53U U24C] | 0.06
CCGCCUAACACUGCCAAUGCCGGACCCAAGCCCGGAUAAAAGUGGAGGGGGCUG [G53U U24A] | 0.06
CCGCCUAACACUGCCAAUGCCGGGCCCAAGCCCGGAUAAAAGUGGAGGGGGCUG [G53U U24G] | 0.03
CCGCCUAACACCGCCAAUGCCGGUCCCAAGCCCGGAUAAAAGUGGAGGGGGCGA [G54A U12C] | 0.56
CCGCCUAACACAGCCAAUGCCGGUCCCAAGCCCGGAUAAAAGUGGAGGGGGCGA [G54A U12A] | 0.48
CCGCCUAACACGGCCAAUGCCGGUCCCAAGCCCGGAUAAAAGUGGAGGGGGCGA [G54A U12G] | 0.28
CCGCCUAACACAGCCAAUGCCGGUCCCAAGCCCGGAUAAAAGUGGAGGGGGCGU [G54U U12A] | 0.62

Variant | self-cleavage
CCGCCUAACACCGCCAAUGCCGGUCCCAAGCCCGGAUAAAAGUGGAGGGGGCGU [G54U U12C] | 0.67
CCGCCUAACACGGCCAAUGCCGGUCCCAAGCCCGGAUAAAAGUGGAGGGGGCGU [G54U U12G] | 0.4
CCGCCUAACACUGCCAAUGCCGGUCCCAAGCCCGGAAAAAAGUGGAGGGGGCGU [G54U U37A] | 0.73
CCGCCUAACACUGCCAAUGCCGGUCCCAAGCCCGGACAAAAGUGGAGGGGGCGU [G54U U37C] | 1.02
CCGCCUAACACUGCCAAUGCCGGUCCCAAGCCCGGAGAAAAGUGGAGGGGGCGU [G54U U37G] | 0.98
CCGCCUAACACUGCCAAUGCCGGUCCCAAGCCCGGAUAAAAGCGGAGGGGGCUG [G53U U43C] | 0.15
CCGCCUAACACUGCCAAUGCCGGUCCCAAGCCCGGAUAAAAGGGGAGGGGGCUG [G53U U43G] | 0.13
CCGCCUAACACUGCCAAUGCCGGUCCCAAGCCCGGAUAAAAGAGGAGGGGGCUG [G53U U43A] | 0.2
CCGCCUAACACUGCCAAAGCCGGUCCCAAGCCCGGAUAAAAGUGGAGGGGGCGU [G54U U18A] | 0.9
CCGCCUAACACUGCCAACGCCGGUCCCAAGCCCGGAUAAAAGUGGAGGGGGCGU [G54U U18C] | 0.95
CCGCCUAACACUGCCAAGGCCGGUCCCAAGCCCGGAUAAAAGUGGAGGGGGCGU [G54U U18G] | 0.73
CCGCCUAACACUGCCAAUGCCGGUCCCAAGCCCGGAUAAAAGAGGAGGGGGCGC [G54C U43A] | 0.86
CCGCCUAACACUGCCAAUGCCGGUCCCAAGCCCGGAUAAAAGGGGAGGGGGCGC [G54C U43G] | 0.76
CCGCCUAACACUGCCAAUGCCGGUCCCAAGCCCGGAUAAAAGCGGAGGGGGCGC [G54C U43C] | 0.6
CCGCCUAACACUGCCAAAGCCGGUCCCAAGCCCGGAUAAAAGUGGAGGGGGCGC [G54C U18A] | 0.85
CCGCCUAACACUGCCAAGGCCGGUCCCAAGCCCGGAUAAAAGUGGAGGGGGCGC [G54C U18G] | 0.77
CCGCCUAACACUGCCAACGCCGGUCCCAAGCCCGGAUAAAAGUGGAGGGGGCGC [G54C U18C] | 0.91
CCGCCUAACACUGCCAAUGCCGGUCCCAAGCCCGGAGAAAAGUGGAGGGGGCUG [G53U U37G] | 0.61
CCGCCUAACACUGCCAAUGCCGGUCCCAAGCCCGGACAAAAGUGGAGGGGGCUG [G53U U37C] | 0.55

Variant | self-cleavage
CCGCCUAACACUGCCAAUGCCGGUCCCAAGCCCGGAAAAAAGUGGAGGGGGCUG [G53U U37A] | 0.32
CCGCCUAACACUGCCAAUGCCGGUCCCAAGCCCGGAUAAAAGCGGAGGGGGCGU [G54U U43C] | 0.7
CCGCCUAACACUGCCAAUGCCGGUCCCAAGCCCGGAUAAAAGGGGAGGGGGCGU [G54U U43G] | 0.7
CCGCCUAACACUGCCAAUGCCGGUCCCAAGCCCGGAUAAAAGAGGAGGGGGCGU [G54U U43A] | 0.84
CCGCCUAACACUGCCAAUGCCGGUCCCAAGCCCGGAUAAAAGUGGAGGGGGCGU [G54U] | 1
CCGCCUAACACUGCCAAUGCCGGUCCCAAGCCCGGAUAAAAGUGGAGGGGGCGC [G54C] | 1
CCGCCUAACACUGCCAAUGCCGGUCCCAAGCCCGGAUAAAAGUGGAGGGGGCGA [G54A] | 1
CCGCCUAACACUGCCAAUGCCGGACCCAAGCCCGGAUAAAAGUGGAGGGGGCGA [G54A U24A] | 0.13
CCGCCUAACACUGCCAAUGCCGGGCCCAAGCCCGGAUAAAAGUGGAGGGGGCGA [G54A U24G] | 0.03
CCGCCUAACACUGCCAAUGCCGGCCCCAAGCCCGGAUAAAAGUGGAGGGGGCGA [G54A U24C] | 0.13
CCGCCUAACACUGCCAAUGCCGGGCCCAAGCCCGGAUAAAAGUGGAGGGGGCGU [G54U U24G] | 0.04
CCGCCUAACACUGCCAAUGCCGGACCCAAGCCCGGAUAAAAGUGGAGGGGGCGU [G54U U24A] | 0.34
CCGCCUAACACUGCCAAUGCCGGCCCCAAGCCCGGAUAAAAGUGGAGGGGGCGU [G54U U24C] | 0.23
CCGCCUAACACUGCCAAUGCCGGUCCCAAGCCCGGAAAAAAGUGGAGGGGGCGC [G54C U37A] | 0.71
CCGCCUAACACUGCCAAUGCCGGUCCCAAGCCCGGAGAAAAGUGGAGGGGGCGC [G54C U37G] | 1.03
CCGCCUAACACUGCCAAUGCCGGUCCCAAGCCCGGACAAAAGUGGAGGGGGCGC [G54C U37C] | 1.02
CCGCCUAACACUGCCAAUGCCGGACCCAAGCCCGGAUAAAAGUGGAGGGGGCGC [G54C U24A] | 0.07
CCGCCUAACACUGCCAAUGCCGGCCCCAAGCCCGGAUAAAAGUGGAGGGGGCGC [G54C U24C] | 0.11
CCGCCUAACACUGCCAAUGCCGGGCCCAAGCCCGGAUAAAAGUGGAGGGGGCGC [G54C U24G] | 0.02

From the RNAGym collection of RNA variant scans (doi:10.1002/anie.201605470)
